Source: ChEMBL document CHEMBL1811918, “Sesquiterpene and norsesquiterpene derivatives from Sanicula lamelligera and their biological evaluation” (J Nat Prod, 2011)

tested on: A549; assay: Cytostatic activity against human A549 cells after […] by MTT assay; type: functional, cell-based; conditions: not given
Procedure, shortened: (§1)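 MTT viability in human tumor lines exposed to a concentration series for 48 h. Adherent cells were allowed to attach for 12 h before dosing. Suspension cells were seeded immediately before dosing at (1–2) × 10^5 cells/mL. DMSO wells served as negative control and DDP (cisplatin) as positive control. IC50 was calculated from viability.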

| SMILES | IC50 [µM] |
| --- | --- |
| C=C1CC[C@H]2[C@@H]([C@@H]3[C@@H]1CC[C@@]3(C)O)C2(C)C | > 64.4 |
| C=C1CC[C@@H](O)[C@@]2(C)CC[C@H](C(C)C)[C@@H](O)[C@H]12 | 41.6 |
| C=C1CC[C@@H](O)[C@]2(C)CC[C@H](CC(C)(C)O)[C@@H]12 | > 64.4 |
| CC(=O)/C=C/[C@@]1(O)C(C)=CC(=O)CC1(C)C | > 64.4 |
| C=C1CC[C@H](O)[C@@]2(C)CC[C@@H]([C@@H](O)C(C)C)[C@H]12 | > 64.4 |
| C=C1CC[C@@H](O)[C@]2(C)CC[C@@](O)(C(C)C)C[C@@H]12 | > 64.4 |
| CC(=O)C=C=C1C(C)(C)C[C@H](O)C[C@@]1(C)O[C@@H]1O[C@H](CO)[C@@H](O)[C@H](O)[C@H]1O [CITROSIDE B] | > 64.4 |
| C=C(C)[C@@H]1CC[C@@]2(C)[C@H](O)CC[C@@](C)(O)[C@@H]2C1 [CYPERUSOL C] | > 64.4 |

tested on: MCF7; assay: Cytostatic activity against human MCF7 cells after […] by MTT assay; type: functional, cell-based; conditions: not given; procedure, shortened: as §1

| SMILES | IC50 [µM] |
| --- | --- |
| C=C1CC[C@H]2[C@@H]([C@@H]3[C@@H]1CC[C@@]3(C)O)C2(C)C | > 64.4 |
| C=C1CC[C@@H](O)[C@@]2(C)CC[C@H](C(C)C)[C@@H](O)[C@H]12 | 35.3 |
| C=C1CC[C@@H](O)[C@]2(C)CC[C@H](CC(C)(C)O)[C@@H]12 | > 64.4 |
| CC(=O)/C=C/[C@@]1(O)C(C)=CC(=O)CC1(C)C | > 64.4 |
| C=C1CC[C@H](O)[C@@]2(C)CC[C@@H]([C@@H](O)C(C)C)[C@H]12 | > 64.4 |
| C=C1CC[C@@H](O)[C@]2(C)CC[C@@](O)(C(C)C)C[C@@H]12 | > 64.4 |
| CC(=O)C=C=C1C(C)(C)C[C@H](O)C[C@@]1(C)O[C@@H]1O[C@H](CO)[C@@H](O)[C@H](O)[C@H]1O [CITROSIDE B] | > 64.4 |
| C=C(C)[C@@H]1CC[C@@]2(C)[C@H](O)CC[C@@](C)(O)[C@@H]2C1 [CYPERUSOL C] | > 64.4 |

tested on: not listed separately; assay: Cytotoxicity against human C8166 cells after 3 days by MTT assay; type: cell-based; conditions: not given
Procedure, shortened: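 C8166 cells were seeded in triplicate with or without a concentration series and held at 37 C for 3 days, with compound-free wells as negative control. Viable cells were quantified by MTT absorbance at 595/630 nm. CC50, the 50% reduction in viable cells, was taken from the dose–response curve.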

| SMILES | CC50 at 72 h [µM] |
| --- | --- |
| C=C1CC[C@H]2[C@@H]([C@@H]3[C@@H]1CC[C@@]3(C)O)C2(C)C | 170 |
| C=C1CC[C@@H](O)[C@@]2(C)CC[C@H](C(C)C)[C@@H](O)[C@H]12 | 68.1 |
| C=C1CC[C@@H](O)[C@]2(C)CC[C@H](CC(C)(C)O)[C@@H]12 | > 420 |
| CC(=O)/C=C/[C@@]1(O)C(C)=CC(=O)CC1(C)C | > 450 |
| C=C1CC[C@H](O)[C@@]2(C)CC[C@@H]([C@@H](O)C(C)C)[C@H]12 | 398 |
| C=C1CC[C@@H](O)[C@]2(C)CC[C@@](O)(C(C)C)C[C@@H]12 | > 420 |
| CC(=O)C=C=C1C(C)(C)C[C@H](O)C[C@@]1(C)O[C@@H]1O[C@H](CO)[C@@H](O)[C@H](O)[C@H]1O [CITROSIDE B] | > 259 |
| C=C(C)[C@@H]1CC[C@@]2(C)[C@H](O)CC[C@@](C)(O)[C@@H]2C1 [CYPERUSOL C] | > 420 |

tested on: Human immunodeficiency virus 1; assay: Antiviral activity against Human immunodeficiency virus 1 3B infected in human C8166 cells assessed as numbers of syncytia after 3 days by syncytium counting; conditions: C8166, 72 h

| SMILES | EC50 [µM] |
| --- | --- |
| C=C1CC[C@H]2[C@@H]([C@@H]3[C@@H]1CC[C@@]3(C)O)C2(C)C | 104 |
| C=C1CC[C@@H](O)[C@@]2(C)CC[C@H](C(C)C)[C@@H](O)[C@H]12 | 31.9 |
| C=C1CC[C@@H](O)[C@]2(C)CC[C@H](CC(C)(C)O)[C@@H]12 | > 420 |
| CC(=O)/C=C/[C@@]1(O)C(C)=CC(=O)CC1(C)C | > 450 |
| C=C1CC[C@H](O)[C@@]2(C)CC[C@@H]([C@@H](O)C(C)C)[C@H]12 | 167 |
| C=C1CC[C@@H](O)[C@]2(C)CC[C@@](O)(C(C)C)C[C@@H]12 | > 420 |
| CC(=O)C=C=C1C(C)(C)C[C@H](O)C[C@@]1(C)O[C@@H]1O[C@H](CO)[C@@H](O)[C@H](O)[C@H]1O [CITROSIDE B] | > 259 |
| C=C(C)[C@@H]1CC[C@@]2(C)[C@H](O)CC[C@@](C)(O)[C@@H]2C1 [CYPERUSOL C] | 150 |

tested on: RAW264.7; assay: Antiinflammatory against mouse RAW264.7 cells assessed as inhibition of LPS-induced nitric oxide production; type: functional, cell-based; conditions: not given
Procedure, shortened: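 Nitric oxide production was measured in LPS-stimulated RAW 264.7 macrophages, with DMSO wells as negative control and MG-132 as positive control. IC50 was derived.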

| SMILES | IC50 [µM] |
| --- | --- |
| C=C1CC[C@H]2[C@@H]([C@@H]3[C@@H]1CC[C@@]3(C)O)C2(C)C | > 64.4 |
| C=C1CC[C@@H](O)[C@@]2(C)CC[C@H](C(C)C)[C@@H](O)[C@H]12 | 28.1 |
| C=C1CC[C@@H](O)[C@]2(C)CC[C@H](CC(C)(C)O)[C@@H]12 | > 64.4 |
| CC(=O)/C=C/[C@@]1(O)C(C)=CC(=O)CC1(C)C | > 64.4 |
| C=C1CC[C@H](O)[C@@]2(C)CC[C@@H]([C@@H](O)C(C)C)[C@H]12 | > 64.4 |
| C=C1CC[C@@H](O)[C@]2(C)CC[C@@](O)(C(C)C)C[C@@H]12 | > 64.4 |
| CC(=O)C=C=C1C(C)(C)C[C@H](O)C[C@@]1(C)O[C@@H]1O[C@H](CO)[C@@H](O)[C@H](O)[C@H]1O [CITROSIDE B] | > 64.4 |
| C=C(C)[C@@H]1CC[C@@]2(C)[C@H](O)CC[C@@](C)(O)[C@@H]2C1 [CYPERUSOL C] | > 64.4 |

tested on: SMMC-7721; assay: Cytostatic activity against human SMMC7721 cells after […] by MTT assay; type: functional, cell-based; conditions: not given; procedure, shortened: as §1

| SMILES | IC50 [µM] |
| --- | --- |
| C=C1CC[C@H]2[C@@H]([C@@H]3[C@@H]1CC[C@@]3(C)O)C2(C)C | > 64.4 |
| C=C1CC[C@@H](O)[C@@]2(C)CC[C@H](C(C)C)[C@@H](O)[C@H]12 | 32.4 |
| C=C1CC[C@@H](O)[C@]2(C)CC[C@H](CC(C)(C)O)[C@@H]12 | > 64.4 |
| CC(=O)/C=C/[C@@]1(O)C(C)=CC(=O)CC1(C)C | > 64.4 |
| C=C1CC[C@H](O)[C@@]2(C)CC[C@@H]([C@@H](O)C(C)C)[C@H]12 | > 64.4 |
| C=C1CC[C@@H](O)[C@]2(C)CC[C@@](O)(C(C)C)C[C@@H]12 | > 64.4 |
| CC(=O)C=C=C1C(C)(C)C[C@H](O)C[C@@]1(C)O[C@@H]1O[C@H](CO)[C@@H](O)[C@H](O)[C@H]1O [CITROSIDE B] | > 64.4 |
| C=C(C)[C@@H]1CC[C@@]2(C)[C@H](O)CC[C@@](C)(O)[C@@H]2C1 [CYPERUSOL C] | > 64.4 |

tested on: not listed separately; assay: Therapeutic index, ratio of CC50 for human C8166 cells to EC50 for Human immunodeficiency virus 1 3B infected in human C8166 cells; type: cell-based; conditions: read-out: Ratio CC50/EC50
Procedure, shortened: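 Ratio of CC50 (MTT viability of uninfected C8166 cells, 3 days, 37 C) to EC50 (syncytium counts in HIV-1 IIIB-infected C8166 cells, 3 days, 37 C).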

| SMILES | selectivity ratio |
| --- | --- |
| C=C1CC[C@H]2[C@@H]([C@@H]3[C@@H]1CC[C@@]3(C)O)C2(C)C | 1.6 |
| C=C1CC[C@@H](O)[C@@]2(C)CC[C@H](C(C)C)[C@@H](O)[C@H]12 | 2.1 |
| C=C1CC[C@H](O)[C@@]2(C)CC[C@@H]([C@@H](O)C(C)C)[C@H]12 | 2.4 |
| C=C(C)[C@@H]1CC[C@@]2(C)[C@H](O)CC[C@@](C)(O)[C@@H]2C1 [CYPERUSOL C] | > 2.8 |

tested on: SW480; assay: Cytostatic activity against human SW480 cells after […] by MTT assay; type: functional, cell-based; conditions: not given; procedure, shortened: as §1

| SMILES | IC50 [µM] |
| --- | --- |
| C=C1CC[C@H]2[C@@H]([C@@H]3[C@@H]1CC[C@@]3(C)O)C2(C)C | > 64.4 |
| C=C1CC[C@@H](O)[C@@]2(C)CC[C@H](C(C)C)[C@@H](O)[C@H]12 | 37 |
| C=C1CC[C@@H](O)[C@]2(C)CC[C@H](CC(C)(C)O)[C@@H]12 | > 64.4 |
| CC(=O)/C=C/[C@@]1(O)C(C)=CC(=O)CC1(C)C | > 64.4 |
| C=C1CC[C@H](O)[C@@]2(C)CC[C@@H]([C@@H](O)C(C)C)[C@H]12 | > 64.4 |
| C=C1CC[C@@H](O)[C@]2(C)CC[C@@](O)(C(C)C)C[C@@H]12 | > 64.4 |
| CC(=O)C=C=C1C(C)(C)C[C@H](O)C[C@@]1(C)O[C@@H]1O[C@H](CO)[C@@H](O)[C@H](O)[C@H]1O [CITROSIDE B] | > 64.4 |
| C=C(C)[C@@H]1CC[C@@]2(C)[C@H](O)CC[C@@](C)(O)[C@@H]2C1 [CYPERUSOL C] | > 64.4 |

tested on: HL-60; assay: Cytostatic activity against human HL60 cells after […] by MTT assay; type: functional, cell-based; conditions: not given; procedure, shortened: as §1

| SMILES | IC50 [µM] |
| --- | --- |
| C=C1CC[C@H]2[C@@H]([C@@H]3[C@@H]1CC[C@@]3(C)O)C2(C)C | > 64.4 |
| C=C1CC[C@@H](O)[C@@]2(C)CC[C@H](C(C)C)[C@@H](O)[C@H]12 | 31.1 |
| C=C1CC[C@@H](O)[C@]2(C)CC[C@H](CC(C)(C)O)[C@@H]12 | > 64.4 |
| CC(=O)/C=C/[C@@]1(O)C(C)=CC(=O)CC1(C)C | > 64.4 |
| C=C1CC[C@H](O)[C@@]2(C)CC[C@@H]([C@@H](O)C(C)C)[C@H]12 | > 64.4 |
| C=C1CC[C@@H](O)[C@]2(C)CC[C@@](O)(C(C)C)C[C@@H]12 | > 64.4 |
| CC(=O)C=C=C1C(C)(C)C[C@H](O)C[C@@]1(C)O[C@@H]1O[C@H](CO)[C@@H](O)[C@H](O)[C@H]1O [CITROSIDE B] | > 64.4 |
| C=C(C)[C@@H]1CC[C@@]2(C)[C@H](O)CC[C@@](C)(O)[C@@H]2C1 [CYPERUSOL C] | > 64.4 |
